# Several values for one entry are separate records, joined by “and”; a condition that tells them apart may be missing. Equal values may be shown once.
# Key:
# Vero [1] = test: Comparative Potency (IC50s) at HSV-1 passage 3 in vero cells; assay type: functional, cell-based; settings: Chlorocebus sabaeus
# Method in brief: (§1)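 Vero cells infected with 100 TCID50 of HSV-1 (Sm44) or HSV-2 (Sav); compound in DMSO diluted in medium and added 2 h post-infection, triplicates per concentration. Passaging: virus recovered from cultures at the IC50 infected fresh Vero cells, and the IC50 was redetermined each passage.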
# Vero [2] = test: Comparative Potency (IC50s) at HSV-1 passage 4 in vero cells; assay type: functional, cell-based; settings: Chlorocebus sabaeus; method in brief: as §1
# Vero [3] = test: Comparative Potency (IC50s) at HSV-1 passage 5 in vero cells; assay type: functional, cell-based; settings: Chlorocebus sabaeus; method in brief: as §1
# Vero [4] = test: Comparative Potency (IC50s) at HSV-1 passage 6 in vero cells; assay type: functional, cell-based; settings: Chlorocebus sabaeus; method in brief: as §1
# Vero [5] = test: Comparative Potency (IC50s) at HSV-1 passage 2 in vero cells; assay type: functional, cell-based; settings: Chlorocebus sabaeus; method in brief: as §1
# Vero [6] = test: Comparative Potency (IC50s) at HSV-1 passage 7 in vero cells; assay type: functional, cell-based; settings: Chlorocebus sabaeus; method in brief: as §1
# Vero [7] = test: Comparative Potency (IC50s) at HSV-1 passage 8 in vero cells; assay type: functional, cell-based; settings: Chlorocebus sabaeus; method in brief: as §1
# Vero [8] = test: Comparative Potency (IC50s) at HSV-1 passage 9 in vero cells; assay type: functional, cell-based; settings: Chlorocebus sabaeus; method in brief: as §1
# Vero [9] = test: Comparative Potency (IC50s) at HSV-2 passage 1 in vero cells; assay type: functional, cell-based; settings: Chlorocebus sabaeus; method in brief: as §1
# Vero [10] = test: Comparative Potency (IC50s) at HSV-2 passage 2 in vero cells; assay type: functional, cell-based; settings: Chlorocebus sabaeus; method in brief: as §1
# Vero [11] = test: Comparative Potency (IC50s) at HSV-2 passage 3 in vero cells; assay type: functional, cell-based; settings: Chlorocebus sabaeus; method in brief: as §1
# Vero [12] = test: Comparative Potency (IC50s) at HSV-2 passage 4 in vero cells; assay type: functional, cell-based; settings: Chlorocebus sabaeus; method in brief: as §1
# [13] = Ralative safety was expressed as Selective index (TC50/IC50) at HSV-1 passage 6 in vero cells; assay type: functional
# Method in brief: (§2)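 SI = TC50/IC50 per passage. IC50 comes from serial passage of HSV-1 Sm44 or HSV-2 Sav in Vero cells (100 TCID50, drug added 2 h p.i., CPE read-out, triplicates). TC50 comes from uninfected Vero cells by a tetrazolium viability assay, run three times in triplicate and averaged.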
# [14] = Ralative safety was expressed as Selective index (TC50/IC50) at HSV-1 passage 1 in vero cells; assay type: functional; method in brief: as §2
# [15] = Ralative safety was expressed as Selective index (TC50/IC50) at HSV-1 passage 2 in vero cells; assay type: functional; method in brief: as §2
# [16] = Ralative safety was expressed as Selective index (TC50/IC50) at HSV-1 passage 3 in vero cells; assay type: functional; method in brief: as §2
# [17] = Ralative safety was expressed as Selective index (TC50/IC50) at HSV-1 passage 4 in vero cells; assay type: functional; method in brief: as §2
# [18] = Ralative safety was expressed as Selective index (TC50/IC50) at HSV-1 passage 5 in vero cells; assay type: functional; method in brief: as §2
# [19] = Ralative safety was expressed as Selective index (TC50/IC50) at HSV-1 passage 7 in vero cells; assay type: functional; method in brief: as §2
# [20] = Ralative safety was expressed as Selective index (TC50/IC50) at HSV-1 passage 8 in vero cells; assay type: functional; method in brief: as §2
# [21] = Ralative safety was expressed as Selective index (TC50/IC50) at HSV-1 passage 9 in vero cells; assay type: functional; method in brief: as §2
# [22] = Ralative safety was expressed as Selective index (TC50/IC50) at HSV-2 passage 2 in vero cells; assay type: functional; method in brief: as §2
# [23] = Ralative safety was expressed as Selective index (TC50/IC50) at HSV-2 passage 3 in vero cells; assay type: functional; method in brief: as §2
# [24] = Ralative safety was expressed as Selective index (TC50/IC50) at HSV-2 passage 4 in vero cells; assay type: functional; method in brief: as §2
# [25] = Ralative safety was expressed as Selective index (TC50/IC50) at HSV-2 passage 1 in vero cells; assay type: functional; method in brief: as §2
# [26] = Ralative safety was expressed as Selective index (TC50/IC50) at HSV-1 passage 10 in vero cells; assay type: functional; method in brief: as §2
# Mus musculus [27] = test: Percent Change in body weight of 5 mice when intraperitoneally administered daily once for 7 days at dose 50 mg/kg; assay type: functional; settings: route intraperitoneal
# Mus musculus [28] = test: Percent Change in body weight of 5 mice when intraperitoneally administered daily once for 1 day at dose 300 mg/kg; assay type: functional; settings: route intraperitoneal
# [29] = Mortality in 5 mice when intraperitoneally administered daily twice for 5 days at dose 50 mg/kg; assay type: ADME, organism-based; set-up: dose 50 mg/kg, route intraperitoneal; settings: mouse, in vivo, ip, 120 h
# [30] = Mortality in 5 mice when intraperitoneally administered daily once for 7 days at dose 100 mg/kg; assay type: ADME, organism-based; set-up: dose 100 mg/kg, route intraperitoneal; settings: mouse, in vivo, ip, 168 h
# [31] = Mortality in 5 mice when intraperitoneally administered daily once for 7 days at dose 25 mg/kg; assay type: ADME, organism-based; set-up: dose 25 mg/kg, route intraperitoneal; settings: mouse, in vivo, ip, 168 h
# [32] = Mortality in 5 mice when intraperitoneally administered daily once for 7 days at dose 50 mg/kg; assay type: ADME, organism-based; set-up: dose 50 mg/kg, route intraperitoneal; settings: mouse, in vivo, ip, 168 h
# [33] = Relative safety was expressed as Selective index (TC50/IC50) at HSV-1 passage 4 in vero cells; assay type: functional; method in brief: as §2
# [34] = Relative safety was expressed as Selective index (TC50/IC50) at HSV-1 passage 6 in vero cells; assay type: functional; method in brief: as §2
# [35] = Relative safety was expressed as Selective index (TC50/IC50) at HSV-1 passage 7 in vero cells; assay type: functional; method in brief: as §2
# [36] = Relative safety was expressed as Selective index (TC50/IC50) at HSV-1 passage 8 in vero cells; assay type: functional; method in brief: as §2
# [37] = Relative safety was expressed as Selective index (TC50/IC50) at HSV-1 passage 9 in vero cells; assay type: functional; method in brief: as §2
# [38] = Relative safety was expressed as Selective index (TC50/IC50) at HSV-2 passage 1 in vero cells; assay type: functional; method in brief: as §2
# [39] = Relative safety was expressed as Selective index (TC50/IC50) at HSV-1 passage 1 in vero cells; assay type: functional; method in brief: as §2
# [40] = Relative safety was expressed as Selective index (TC50/IC50) at HSV-1 passage 10 in vero cells; assay type: functional; method in brief: as §2
# [41] = Relative safety was expressed as Selective index (TC50/IC50) at HSV-1 passage 2 in vero cells; assay type: functional; method in brief: as §2
# [42] = Relative safety was expressed as Selective index (TC50/IC50) at HSV-1 passage 3 in vero cells; assay type: functional; method in brief: as §2
# [43] = Relative safety was expressed as Selective index (TC50/IC50) at HSV-2 passage 2 in vero cells; assay type: functional; method in brief: as §2
# [44] = Relative safety was expressed as Selective index (TC50/IC50) at HSV-2 passage 3 in vero cells; assay type: functional; method in brief: as §2
# [45] = Relative safety was expressed as Selective index (TC50/IC50) at HSV-2 passage 4 in vero cells; assay type: functional; method in brief: as §2
# Vero [46] = test: Comparative Potency (IC50s) at HSV-1 passage 10 in vero cells; assay type: functional, cell-based, Chlorocebus sabaeus; method in brief: as §1
# [47] = Relative safety was expressed as Selective index (TC50/IC50) at HSV-1 passage 5 in vero cells; assay type: functional; method in brief: as §2
compound,measurement,setting,value
Nc1nc2c(ncn2COCCO)c(=O)[nH]1 [ACYCLOVIR],IC50,Vero [1],> 88.8 µM
same,IC50,Vero [2],138 µM
same,IC50,Vero [3],111 µM
same,IC50,Vero [4],131 µM
same,IC50,Vero [5],37.8 µM
same,IC50,Vero [6],190 µM
same,IC50,Vero [7],444 µM
same,IC50,Vero [8],379 µM
same,IC50,Vero [9],6.66 µM
same,IC50,Vero [10],> 44.4 µM
same,IC50,Vero [11],62.8 µM
same,IC50,Vero [12],> 88.8 µM
same,Selectivity index,[13],34
same,Selectivity index,[14],589
same,Selectivity index,[15],117
same,Selectivity index,[16],50
same,Selectivity index,[17],32
same,Selectivity index,[18],40
same,Selectivity index,[19],23
same,Selectivity index,[20],23
same,Selectivity index,[21],11
same,Selectivity index,[22],100
same,Selectivity index,[23],70
same,Selectivity index,[24],50
same,Selectivity index,[25],667
same,Selectivity index,[26],10
COc1ccc(C[C@@H](C)[C@@H](C)Cc2ccc(OC)c(OC)c2)cc1OC [TERAMEPROCOL],Change,Mus musculus [27],-2.8%
same,Change,Mus musculus [28],-2.66%
same,Mortality,[29],1
same,Mortality,[30],0
same,Mortality,[31],0
same,Mortality,[32],0
same,IC50,Vero [1],8.24 µM
same,IC50,Vero [2],5.97 µM
same,IC50,Vero [3],6.48 µM
same,IC50,Vero [4],6.98 µM
same,IC50,Vero [5],4.4 µM
same,IC50,Vero [6],6.98 µM
same,IC50,Vero [7],9.91 µM
same,IC50,Vero [8],8.82 µM
same,IC50,Vero [9],4.18 µM
same,IC50,Vero [10],11.1 µM
same,IC50,Vero [11],11.1 µM
same,IC50,Vero [12],11.1 µM
same,Selectivity index,[33],26.8
same,Selectivity index,[34],22.9
same,Selectivity index,[35],22.9
same,Selectivity index,[36],16.1
same,Selectivity index,[37],18.1
same,Selectivity index,[38],38.3
same,Selectivity index,[39],13.7
same,Selectivity index,[40],33.5
same,Selectivity index,[41],36.4
same,Selectivity index,[42],19.4
same,Selectivity index,[43],14.4
same,Selectivity index,[44],14.4
same,Selectivity index,[45],14.4
same,IC50,Vero [46],11.7 µM and 4.47 µM
same,Selectivity index,[47],24.7

# Source: ChEMBL document CHEMBL1131049, “Antiviral activities of methylated nordihydroguaiaretic acids. 2. Targeting herpes simplex virus replication by the mutation insensitive transcription inhibitor tetra-O-methyl-NDGA” (J Med Chem, 1998)
